Bioassay records (PubChem)
A selection: hits, their analogues and other compounds. The true share with any hit is near 2.5%.
TCR CD3 inh – blocks the human TCR-CD3 interaction. TAMRA-labeled TCR probe fluorescence, biochemical. inhibition, % at 9.4 µM. actives 0.37% (n = 360,000). AID 651800; in the data active = inhibition above about 19%;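 also: recombinant mutant TCR 2C K166C tagged with TAMRA read by polarization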
ABHD4 inh – inhibitors of mouse ABHD4; purified mABHD4, FP-Rh probe fluorescence polarization; actives 0.54% (n = 370,000); inhibition, % at 8.92 µM;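 active = inhibition exceeding the mean over every tested compound plus 3 SD, cut at about 30% in these data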
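Assay system: mABHD4 protein; medium: HEPES pH 7.0, NaCl, Pluronic buffer; dosing: 8.92 µM, single dose; schedule: 45 min + 60 min at 25 °C; signal: FP readout, ex 525 nm / em 598 nm; read-out: normalized percent inhibition of probe labeling; repeats: single replicate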
PRMT1 inh – inhibitors of human PRMT1 | recombinant PRMT1, activity-based probe fluorescence polarization | inhibition, % at 2.79 µM | actives 1.3% (n = 370,000);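 active = inhibition above about 21% made by adding two undisclosed values, limit read from the data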
SIAE inh – inhibitors of human sialic acid acetylesterase SIAE; Q9HAT2; SIAE FP-Rh probe binding, fluorescence polarization; inhibition, % at 9.66 µM; actives 0.69% (n = 370,000); AID 1053197;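 active = inhibition above a cutoff: mean of compounds within the control limits plus 3 SD of those, cut at about 17% in these data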
Target sequence (Q9HAT2 whole entry, looked up): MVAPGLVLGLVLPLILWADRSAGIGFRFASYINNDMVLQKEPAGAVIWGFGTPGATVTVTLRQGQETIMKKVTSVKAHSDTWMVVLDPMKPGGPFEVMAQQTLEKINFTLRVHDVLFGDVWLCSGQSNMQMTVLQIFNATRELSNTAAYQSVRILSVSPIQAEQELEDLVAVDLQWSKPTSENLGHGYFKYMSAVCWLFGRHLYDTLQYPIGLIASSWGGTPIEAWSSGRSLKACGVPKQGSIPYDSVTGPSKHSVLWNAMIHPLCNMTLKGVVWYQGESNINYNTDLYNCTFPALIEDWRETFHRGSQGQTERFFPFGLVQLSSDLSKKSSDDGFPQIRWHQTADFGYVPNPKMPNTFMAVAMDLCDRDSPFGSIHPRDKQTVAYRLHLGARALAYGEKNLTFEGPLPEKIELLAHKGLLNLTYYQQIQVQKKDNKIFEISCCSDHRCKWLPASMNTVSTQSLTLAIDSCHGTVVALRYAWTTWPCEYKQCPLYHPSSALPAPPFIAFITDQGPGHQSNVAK
HTRA1 inh – HTRA1 (human) protease inhibition. Q92743. recombinant HTRA1, FP-rhodamine activity-based probe, fluorescence polarization. inhibition, % at 5.96 µM. actives 0.5% (n = 340,000); in the data active = inhibition above about 36%
PRMT1 confirm – PRMT1 (human) inhibition, FP confirmation | shares compounds with PRMT1 inh | recombinant His-PRMT1, activity-based probe fluorescence polarization | inhibition, % at 2.79 µM | actives 42% (n = 3,300);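 active = mean inhibition across replicates above the hit cutoff derived for the earlier primary screen, cut at about 22% in these data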
Numbers stand for hits.

How did O=[N+]([O-])c1ncccc1OCCOc1ccc(Cl)cc1Cl do in these assays?
ABHD4 inh: inactive; PRMT1 inh: inactive; SIAE inh: inactive

What do the screens show for `NC(=O)c1ncn([C@@H]2O[C@H](C(=O)N[C@H](Cc3c[nH]c4ccccc34)C(=O)NCC(=O)N3CCCCC3)[C@@H](O)[C@H]2O)n1`?
TCR CD3 inh: inactive; ABHD4 inh: inactive; PRMT1 inh: inactive; SIAE inh: inactive

How did CCOC(=O)C1(C(=O)OCC)Cc2c([nH]c3ccccc23)[C@]2(N1)C(=O)N(C)c1ccc(Br)cc12 do in these assays?
ABHD4 inh: inactive; PRMT1 inh: inactive; SIAE inh: inactive

Results for CC(=O)N1CCN(c2nnc(-c3ccccc3)c3ccccc23)CC1 ?
TCR CD3 inh: inactive; ABHD4 inh: inactive; PRMT1 inh: inactive; SIAE inh: inactive; HTRA1 inh: inactive

What do the screens show for `O=C1NC(=S)CN1c1ccccc1`?
TCR CD3 inh: inactive; ABHD4 inh: inactive; PRMT1 inh: 65; SIAE inh: inactive; HTRA1 inh: inactive; PRMT1 confirm: 60

What do the screens show for `CCOC(=O)[C@]12CCCCC/C=C\1N(CCc1ccc(Cl)cc1)C(=O)[C@H]2CC(=O)N1CCCC1`?
ABHD4 inh: inactive; PRMT1 inh: inactive; SIAE inh: inactive

How did Cc1nc2sc(C(c3ccco3)N3CCc4ccccc4C3)c(O)n2n1 (centres undefined) do in these assays?
TCR CD3 inh: inactive; ABHD4 inh: inactive; PRMT1 inh: 45; SIAE inh: inactive; HTRA1 inh: inactive; PRMT1 confirm: inactive

Results for O=C(CCC(=O)N1CCOc2ccccc21)N1CCN(c2ccccc2)CC1 ?
TCR CD3 inh: inactive; ABHD4 inh: inactive; PRMT1 inh: 55; SIAE inh: inactive; HTRA1 inh: inactive; PRMT1 confirm: inactive

How did CC(=O)Oc1cccc(N2C(=O)C3C4C=CC(C4=C(C)C)C3C2=O)c1 (centres undefined) do in these assays?
TCR CD3 inh: inactive; ABHD4 inh: inactive; PRMT1 inh: 64; SIAE inh: inactive; HTRA1 inh: inactive; PRMT1 confirm: inactive

Results for O=C1CCC(CNc2ccccc2)N1c1ccccc1 (centres undefined) ?
ABHD4 inh: inactive; PRMT1 inh: inactive; SIAE inh: inactive

Results for COC(=O)[C@]12C[C@H](CC(=O)N3CCCC3)C(=O)N(CCC3=CCCCC3)C1=C[C@H](COCc1ccccc1)O[C@@H]2C ?
TCR CD3 inh: inactive; ABHD4 inh: inactive; PRMT1 inh: inactive; SIAE inh: inactive

How did CCOc1ccc(N2C(=O)CC(Sc3nnnn3-c3ccccc3)C2=O)cc1 (centres undefined) do in these assays?
TCR CD3 inh: inactive; ABHD4 inh: inactive; PRMT1 inh: 76; SIAE inh: inactive; HTRA1 inh: inactive; PRMT1 confirm: 43

What do the screens show for `CCOC(=O)C1=C(O)/C(=C\c2ccc(CNC(=O)C(=O)Nc3ccccc3)o2)N=C1C`?
TCR CD3 inh: inactive; ABHD4 inh: inactive; PRMT1 inh: 34; SIAE inh: inactive; HTRA1 inh: inactive; PRMT1 confirm: 23

How did Cn1sc2ccccc2c1=O do in these assays?
TCR CD3 inh: inactive; ABHD4 inh: inactive; PRMT1 inh: 71; SIAE inh: inactive; HTRA1 inh: inactive; PRMT1 confirm: 77

How did CC1CCC(=NNC(=O)c2ccccc2-n2cccc2)CC1 (centres undefined) do in these assays?
TCR CD3 inh: inactive; ABHD4 inh: inactive; PRMT1 inh: inactive; SIAE inh: inactive; HTRA1 inh: inactive

Results for CC(C)C[C@@H]1COc2cc(F)ccc2S(=O)(=O)N1C ?
ABHD4 inh: inactive; PRMT1 inh: inactive; SIAE inh: inactive

How did CCOC(=O)[C@]12CCCC=C1N(Cc1ccc(OC)cc1)C(=O)[C@@H]2CC(=O)NCc1cccc(C(F)(F)F)c1 do in these assays?
ABHD4 inh: inactive; PRMT1 inh: inactive; SIAE inh: inactive

How did CC(C)Oc1ccc(Br)cc1/C=N\NC(N)=S do in these assays?
TCR CD3 inh: inactive; ABHD4 inh: inactive; PRMT1 inh: 39; SIAE inh: inactive; HTRA1 inh: inactive; PRMT1 confirm: inactive

How did COC(=O)[C@H](CC(C)C)N(CCCc1cn(Cc2ccccc2)nn1)S(=O)(=O)c1ccc(F)cc1Br do in these assays?
ABHD4 inh: inactive; PRMT1 inh: inactive; SIAE inh: inactive

How did Cc1ccc(NC(=O)COC(=O)c2cc(-c3cccs3)nn2-c2ccccc2)cc1[N+](=O)[O-] do in these assays?
TCR CD3 inh: inactive; ABHD4 inh: inactive; PRMT1 inh: inactive; SIAE inh: inactive; HTRA1 inh: inactive

Results for COc1ccc(C2CC(=O)C(c3ccccc3)=CN2Cc2ccccc2)cc1 (centres undefined) ?
TCR CD3 inh: inactive; ABHD4 inh: inactive; PRMT1 inh: inactive; SIAE inh: inactive

What do the screens show for `COc1ccc(Br)cc1CNc1ccc2[nH]c(=O)[nH]c2c1`?
TCR CD3 inh: inactive; ABHD4 inh: inactive; PRMT1 inh: inactive; SIAE inh: inactive; HTRA1 inh: inactive

Results for Cc1ccnc(NC(=S)N2CC3CN(c4cccc(C(F)(F)F)c4)CC3C2)c1 (centres undefined) ?
ABHD4 inh: inactive; PRMT1 inh: 25.4; SIAE inh: inactive; PRMT1 confirm: 22.8

How did Nc1nc2c(ncn2[C@@H]2O[C@H](C(=O)NCC(F)(F)F)[C@@H](O)[C@H]2O)c(=O)[nH]1 do in these assays?
TCR CD3 inh: inactive; ABHD4 inh: inactive; PRMT1 inh: inactive; SIAE inh: inactive

How did O=C1NC(=S)S/C1=C\c1ccc(SCc2ccccc2)o1 do in these assays?
TCR CD3 inh: inactive; ABHD4 inh: inactive; PRMT1 inh: 64.1; SIAE inh: inactive; HTRA1 inh: inactive; PRMT1 confirm: inactive

Results for CCC(=O)N1CCN(c2ccccc2NC(=O)COc2cc(C)ccc2C(C)C)CC1 ?
TCR CD3 inh: inactive; ABHD4 inh: inactive; PRMT1 inh: 112; SIAE inh: inactive; HTRA1 inh: inactive; PRMT1 confirm: inactive

How did O=C(CSc1nnc(CNC(=O)c2ccc(F)cc2)o1)NCC1CCCO1 (centres undefined) do in these assays?
TCR CD3 inh: inactive; ABHD4 inh: inactive; PRMT1 inh: inactive; SIAE inh: inactive; HTRA1 inh: inactive

How did O=C(NCc1n[nH]c(=S)n1-c1cccc(Cl)c1)c1ccc(S(=O)(=O)N2CCCC2)cc1 do in these assays?
TCR CD3 inh: inactive; ABHD4 inh: inactive; PRMT1 inh: inactive; SIAE inh: inactive; HTRA1 inh: inactive

What do the screens show for `O=C(COc1ccc(Br)cc1)Nc1ccc(S(=O)(=O)Nc2ccccn2)cc1`?
TCR CD3 inh: inactive; ABHD4 inh: inactive; PRMT1 inh: inactive; SIAE inh: inactive; HTRA1 inh: inactive

Results for C[C@H]1[C@@H](c2ccccc2)OC(O)([C@H](Cc2ccccc2)NC(=O)OC(C)(C)C)CN1C (some centres undefined) ?
ABHD4 inh: inactive; PRMT1 inh: inactive; SIAE inh: inactive

What do the screens show for `Cc1snc(SCC(=O)c2ccc([N+](=O)[O-])cc2)c1C#N`?
TCR CD3 inh: inactive; ABHD4 inh: inactive; PRMT1 inh: 47; SIAE inh: inactive; HTRA1 inh: inactive; PRMT1 confirm: 53

What do the screens show for `CCOc1ccc2nc(Cl)c(C3CC(c4ccco4)=NN3S(=O)(=O)c3ccccc3)cc2c1` (centres undefined)?
TCR CD3 inh: inactive; ABHD4 inh: inactive; PRMT1 inh: 31.7; SIAE inh: inactive; HTRA1 inh: inactive; PRMT1 confirm: inactive
